# Measured values as given in article PMC3775155 (Clinical Drug Investigation, 2013).
# Several values for one entry are separate records, joined by “and”; a condition that tells them apart may be missing. Equal values may be shown once. Read-outs that look alike come from different tables or passages of the source.
# Experiments:
# [1] = format: in vivo, human
# [2] = format: in vivo, human; remark: listed apart in the source
# [3] = Adverse events in the bupropion study; format: in vivo, human; conditions: monotherapy period, days 1–14, n = 30
# [4] = format: in vivo, human; conditions: for AUC / Cmax: female, human, plasma, oral; for AUC: AUC24, least-squares mean, day 21; for Cmax: least-squares mean; for AUC24 ratio (test/reference) / Cmax ratio (test/reference): with vortioxetine vs alone
# [5] = Pharmacological activity of the major metabolite; conditions: major carboxylic acid metabolite
# [6] = Plasma metabolic ratio of metabolite; format: in vivo; conditions: minor hydroxyl metabolite of vortioxetine
# [7] = Nonclinical pharmacology study: blood–brain barrier penetration; conditions: based on a nonclinical pharmacology study, unpublished results
# [8] = format: in vivo, human; remark: listed apart in the source
# Outline: (§1)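 Open-label, randomized, 1-sequence design in healthy adults aged 18–55 y with BMI 19–30 kg/m2 (N = 36 across two arms). Test compound given as a single 10 mg dose on day 1, then a 14-day washout. The azole antifungal was given at 200 mg once daily on days 15–21, with test compound 10 mg on day 21. EDTA plasma was sampled predose and 1–120 h postdose on days 1 and 21. Analysis used SPE and HPLC. Noncompartmental AUClast, AUC∞ and Cmax were derived. A mixed-effects model (treatment fixed, subject random) was applied, and back-transformed LS-mean ratios with 90% CI are reported.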
# [9] = cited from earlier work
# [10] = format: in vivo, human; remark: listed apart in the source
# CYP2C19 = experiment: In vitro CYP inhibition; format: in vitro ADME
# CYP1A2 = experiment: In vitro CYP inhibition; format: in vitro ADME
# CYP2E1 = experiment: In vitro CYP inhibition; format: in vitro ADME
# [11] = format: in vivo, human; remark: listed apart in the source
# CYP2C8 = experiment: In vitro CYP inhibition; format: in vitro ADME
# CYP2B6 = experiment: In vitro CYP inhibition; format: in vitro ADME
# [12] = format: in vivo, human; remark: listed apart in the source
# Outline: as §1, with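 “antifungal (CYP3A/P-gp inhibitor)” for “antifungal”, “400” for “200”, “gave” for “was applied, and”, “CI.” for “CI are reported.”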
# CYP2D6 = experiment: In vitro CYP inhibition; format: in vitro ADME
# [13] = cited from earlier work; remark: listed apart in the source
# CYP2A6 = experiment: In vitro CYP inhibition; format: in vitro ADME
# P-glycoprotein (P-gp) = P-glycoprotein (P-gp) (Homo sapiens, UniProt P08183); experiment: In vitro P-gp net efflux ratio; format: in vitro ADME; conditions: compared with digoxin; unpublished results
# P-glycoprotein (P-gp), sequence (P08183 whole entry): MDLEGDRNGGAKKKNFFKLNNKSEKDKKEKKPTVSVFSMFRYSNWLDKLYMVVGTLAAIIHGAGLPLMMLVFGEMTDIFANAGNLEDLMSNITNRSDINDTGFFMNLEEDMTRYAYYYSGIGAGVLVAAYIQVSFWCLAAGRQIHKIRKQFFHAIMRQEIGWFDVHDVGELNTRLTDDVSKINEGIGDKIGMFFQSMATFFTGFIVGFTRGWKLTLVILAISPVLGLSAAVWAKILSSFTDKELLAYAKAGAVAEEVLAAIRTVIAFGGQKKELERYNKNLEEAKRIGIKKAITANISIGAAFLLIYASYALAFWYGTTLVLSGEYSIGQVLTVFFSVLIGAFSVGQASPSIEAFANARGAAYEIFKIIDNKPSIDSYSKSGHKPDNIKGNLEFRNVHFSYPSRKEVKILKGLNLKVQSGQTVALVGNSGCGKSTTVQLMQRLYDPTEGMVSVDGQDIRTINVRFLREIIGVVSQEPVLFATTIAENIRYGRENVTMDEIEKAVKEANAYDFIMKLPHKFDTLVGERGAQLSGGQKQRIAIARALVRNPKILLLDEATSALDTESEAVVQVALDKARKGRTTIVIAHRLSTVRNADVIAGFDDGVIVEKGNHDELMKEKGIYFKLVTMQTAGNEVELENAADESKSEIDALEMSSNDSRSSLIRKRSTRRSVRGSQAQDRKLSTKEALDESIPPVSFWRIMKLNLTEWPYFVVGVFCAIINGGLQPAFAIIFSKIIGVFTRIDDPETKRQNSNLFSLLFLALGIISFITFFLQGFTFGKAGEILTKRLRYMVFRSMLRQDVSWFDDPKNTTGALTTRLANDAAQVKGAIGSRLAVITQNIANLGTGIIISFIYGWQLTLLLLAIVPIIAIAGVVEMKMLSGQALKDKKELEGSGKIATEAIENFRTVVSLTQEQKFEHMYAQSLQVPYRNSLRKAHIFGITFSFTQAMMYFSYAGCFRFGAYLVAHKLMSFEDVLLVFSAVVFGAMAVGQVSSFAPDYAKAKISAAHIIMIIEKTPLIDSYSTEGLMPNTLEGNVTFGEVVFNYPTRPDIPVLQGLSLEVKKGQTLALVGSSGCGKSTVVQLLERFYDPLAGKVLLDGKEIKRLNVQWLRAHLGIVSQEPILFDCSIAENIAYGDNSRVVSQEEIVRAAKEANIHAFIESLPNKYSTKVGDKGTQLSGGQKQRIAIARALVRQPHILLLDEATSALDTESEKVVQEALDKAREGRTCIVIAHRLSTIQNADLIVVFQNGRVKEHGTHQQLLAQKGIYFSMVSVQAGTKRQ
# [14] = format: in vivo, human; remark: listed apart in the source
# CYP2C9 = experiment: In vitro CYP inhibition; format: in vitro ADME
# CYP3A4/5 = experiment: In vitro CYP inhibition; format: in vitro ADME
# [15] = multiple daily doses of vortioxetine 10 mg; CYP2D6 probe; cited from earlier work
# [16] = omeprazole 40 mg single dose + vortioxetine 10 mg at steady state (test), day 16
# [17] = omeprazole 40 mg single dose alone (reference), day 1
# [18] = concomitant agent alone (reference): placebo + EE/L 30/150 μg for 21 days
# [19] = vortioxetine 10 mg + EE/L 30/150 μg for 21 days (test)
# [20] = co-administered with fluconazole vs vortioxetine alone
# [21] = co-administered with bupropion vs vortioxetine alone
# [22] = co-administered with ketoconazole vs vortioxetine alone
# [23] = co-administered with rifampicin vs vortioxetine alone
compound,measurement,setting,value
"COc1ccc2nc([S+]([O-])Cc3ncc(CO)c(OC)c3C)[nH]c2c1 (centres unmarked) [5′-Hydroxyomeprazole, 5′-hydroxyomeprazole]","AUC∞, least-squares mean",[1]; [16],0.976 µg·h/mL
same,"Cmax, least-squares mean",[1]; [16],411 ng/mL
same,"AUC∞, least-squares mean",[1]; [17],0.997 µg·h/mL
same,"Cmax, least-squares mean",[1]; [17],392 ng/mL
same,AUC∞ ratio (test/reference),[1]; with vortioxetine vs alone,97.9%
same,Cmax ratio (test/reference),[1]; with vortioxetine vs alone,104%
"CC(NC(C)(C)C)C(=O)c1cccc(Cl)c1 (centres unmarked) [Bupropion, bupropion]",Cmax greater when given with vortioxetine than without,[2]; bupropion with vs without vortioxetine,18%
same,AUC,"[2]; human, plasma, 150 mg",0.791 µg·h/mL
same,"Cmax, least-squares mean","[2]; vortioxetine 10 mg once daily + bupropion 150 mg twice daily (test), day 28",177 ng/mL
same,AUC24 ratio (test/reference),[2]; with vortioxetine vs alone,99.22%
same,Cmax ratio (test/reference),[2]; with vortioxetine vs alone,117.98%
same,Abnormal dreams,[3],0 number of subjects (%)
same,Agitation,[3],0 number of subjects (%)
same,Anxiety,[3],0 number of subjects (%)
same,Any adverse event,[3],19 (63.3) number of subjects (%)
same,Constipation,[3],0 number of subjects (%)
same,Dizziness,[3],3 (10.0) number of subjects (%)
same,Dyspepsia,[3],2 (6.7) number of subjects (%)
same,Fatigue,[3],0 number of subjects (%)
same,Headache,[3],10 (33.3) number of subjects (%)
same,Hyperhidrosis,[3],1 (3.3) number of subjects (%)
same,Insomnia,[3],1 (3.3) number of subjects (%)
same,Nausea,[3],5 (16.7) number of subjects (%)
same,Oropharyngeal pain,[3],0 number of subjects (%)
same,Palpitations,[3],2 (6.7) number of subjects (%)
same,Somnolence,[3],3 (10.0) number of subjects (%)
same,Tremor,[3],1 (3.3) number of subjects (%)
same,URTI (upper respiratory tract infection),[3],3 (10.0) number of subjects (%)
same,Vertigo,[3],1 (3.3) number of subjects (%)
same,Vomiting,[3],2 (6.7) number of subjects (%)
"C#C[C@]1(O)CC[C@H]2[C@@H]3CCc4cc(O)ccc4[C@H]3CC[C@@]21C [Ethinyl estradiol, ethinyl estradiol]",AUC,[4]; [18],0.000857 µg·h/mL
same,AUC,[4]; [19],0.00085 µg·h/mL
same,Cmax,[4]; [19],0.0816 ng/mL
same,AUC24 ratio (test/reference),[4],99.19%
same,Cmax ratio (test/reference),[4],93.87%
"C#C[C@]1(O)CC[C@H]2[C@@H]3CCC4=CC(=O)CC[C@@H]4[C@H]3CC[C@@]21CC [Levonorgestrel, levonorgestrel]",AUC,[4]; [18],0.0868 µg·h/mL
same,Cmax,[4]; [18],6.76 ng/mL
same,Cmax,[4]; [19],7.23 ng/mL
same,AUC24 ratio (test/reference),[4],102.07%
same,Cmax ratio (test/reference),[4],107.06%
Cc1cc(C(=O)O)ccc1Sc1ccccc1N1CCNCC1 [Lu AA34443],pharmacological activity,[5],pharmacologically inactive
Cc1ccc(Sc2cc(O)ccc2N2CCNCC2)c(C)c1 [Lu AA39835],plasma metabolic ratio,[6],≤ 4%
same,penetration of the blood–brain barrier,[7],not expected to penetrate the blood–brain barrier
"COc1ccc2[nH]c([S+]([O-])Cc3ncc(C)c(OC)c3C)nc2c1 (centres unmarked) [Omeprazole, omeprazole]",AUC(0-inf),"[1]; human, plasma, 40 mg",1.11 µg·h/mL
same,Cmax,"[1]; human, plasma, 40 mg",550 ng/mL
same,Cmax greater when given with vortioxetine than without,[1]; omeprazole with vs without vortioxetine,11%
same,Cmax ratio (test/reference),[1]; with vortioxetine vs alone,111%
"Br.Cc1ccc(Sc2ccccc2N2CCNCC2)c(C)c1 [Vortioxetine, 1-[2-(2,4-dimethylphenylsulfanyl)-phenyl]-piperazine-hydrobromide]",increase in vortioxetine AUC,[8]; [20],46%
same,increase in vortioxetine Cmax,[8]; [20],15%
same,AUC(0-t),"[8]; human, plasma, 10 mg",0.222 µg·h/mL
same,Cmax,"[8]; human, plasma, 10 mg",4.52 ng/mL
same,AUClast ratio (test/reference),[8]; with fluconazole vs alone,146.17%
same,Cmax ratio (test/reference),[8]; with fluconazole vs alone,114.64%
same,drug-related material excreted in the feces,[9],one-third
same,drug-related material excreted in the urine,[9]; primarily as Lu AA34443 and its glucuronide,two-thirds
same,AUC,"[10]; human, plasma, 10 mg",0.243 µg·h/mL
same,Cmax,"[10]; human, plasma, 10 mg",13.8 ng/mL
same,AUC24 ratio (test/reference),[10]; with omeprazole vs alone,105.5%
same,Cmax ratio (test/reference),[10]; with omeprazole vs alone,100.5%
same,inhibitory concentration/inhibition constant ratio ([I]/Ki),CYP2C19,≤ 0.024
same,inhibitory concentration/inhibition constant ratio ([I]/Ki),CYP1A2,≤ 0.024
same,inhibitory concentration/inhibition constant ratio ([I]/Ki),CYP2E1,≤ 0.024
same,increase in exposure of vortioxetine,[11]; bupropion added to vortioxetine,approximately 100%
same,increase in vortioxetine AUC,[11]; [21],128%
same,increase in vortioxetine Cmax,[11]; [21],114%
same,AUC,"[11]; human, plasma, 10 mg",0.308 µg·h/mL
same,Cmax,"[11]; human, plasma, 10 mg",15.9 ng/mL
same,AUC24 ratio (test/reference),[11]; with bupropion vs alone,228.30%
same,Cmax ratio (test/reference),[11]; with bupropion vs alone,213.57%
same,inhibitory concentration/inhibition constant ratio ([I]/Ki),CYP2C8,≤ 0.024
same,inhibitory concentration/inhibition constant ratio ([I]/Ki),CYP2B6,≤ 0.024
same,Abnormal dreams,[3],2 (6.7) number of subjects (%)
same,Agitation,[3],0 number of subjects (%)
same,Anxiety,[3],0 number of subjects (%)
same,Constipation,[3],3 (10.0) number of subjects (%)
same,Dizziness,[3],1 (3.3) number of subjects (%)
same,Dyspepsia,[3],1 (3.3) number of subjects (%)
same,Fatigue,[3],1 (3.3) number of subjects (%)
same,Headache,[3],4 (13.3) number of subjects (%)
same,Hyperhidrosis,[3],0 number of subjects (%)
same,Insomnia,[3],1 (3.3) number of subjects (%)
same,Nausea,[3],9 (30.0) number of subjects (%)
same,Oropharyngeal pain,[3],0 number of subjects (%)
same,Palpitations,[3],2 (6.7) number of subjects (%)
same,Somnolence,[3],0 number of subjects (%)
same,Tremor,[3],0 number of subjects (%)
same,URTI (upper respiratory tract infection),[3],0 number of subjects (%)
same,Vertigo,[3],0 number of subjects (%)
same,Vomiting,[3],3 (10.0) number of subjects (%)
same,increase in vortioxetine AUC,[12]; [22],30%
same,increase in vortioxetine Cmax,[12]; [22],26%
same,AUC(0-t),"[12]; human, plasma, 10 mg",0.262 µg·h/mL
same,Cmax,"[12]; human, plasma, 10 mg",4.92 ng/mL
same,AUClast ratio (test/reference),[12]; with ketoconazole vs alone,130.48%
same,Cmax ratio (test/reference),[12]; with ketoconazole vs alone,125.73%
same,inhibitory concentration/inhibition constant ratio ([I]/Ki),CYP2D6,≤ 0.024
same,elimination half-life,[13],57 h
same,steady-state volume of distribution,[13],approximately 2600 L
same,oral bioavailability,[13]; independent of food,75%
same,inhibitory concentration/inhibition constant ratio ([I]/Ki),CYP2A6,≤ 0.024
same,in vitro net efflux ratio (P-gp substrate),P-glycoprotein (P-gp),much lower than that of the P-gp substrate digoxin
same,decrease in vortioxetine AUC (exposure),[14]; [23],72% and 72 to 77%
same,decrease in vortioxetine Cmax,[14]; [23],51%
same,AUC(0-t),"[14]; human, plasma, 20 mg",0.438 µg·h/mL
same,Cmax,"[14]; human, plasma, 20 mg",8.92 ng/mL
same,AUClast ratio (test/reference),[14]; with rifampicin vs alone,27.74%
same,Cmax ratio (test/reference),[14]; with rifampicin vs alone,49.11%
same,inhibitory concentration/inhibition constant ratio ([I]/Ki),CYP2C9,≤ 0.024
same,inhibitory concentration/inhibition constant ratio ([I]/Ki),CYP3A4/5,≤ 0.024
COc1ccc2c(c1)[C@]13CCCC[C@@H]1[C@H](C2)N(C)CC3 [dextromethorphan],decrease in plasma exposure of probe substrate by vortioxetine,[15],up to 24%
